ChEMBL document CHEMBL4680236, “Design, synthesis and structure-activity relationships of novel 15-membered macrolides: Quinolone/quinoline-containing sidechains tethered to the C-6 position of azithromycin acylides” (Eur J Med Chem, 2020)
Values after ≈ are worked out from the molar mass of the structure shown.

Experiments:
[1] = system: Staphylococcus epidermidis; assay: Antibacterial activity against methicillin-susceptible Staphylococcus epidermidis ATCC 12228 assessed as reduction in microbial growth; format: functional
[2] = system: Staphylococcus epidermidis; assay: Antibacterial activity against methicillin-resistant Staphylococcus epidermidis 16-5 assessed as reduction in microbial growth; format: functional
Staphylococcus aureus [3] = assay: Antibacterial activity against methicillin-susceptible Staphylococcus aureus ATCC 29213 assessed as reduction in microbial growth; format: functional
Staphylococcus aureus [4] = assay: Antibacterial activity against methicillin-resisitant Staphylococcus aureus 16-30 assessed as reduction in microbial growth; format: functional
Escherichia coli [5] = assay: Antibacterial activity against NDM-1 producing Escherichia coli […] assessed as reduction in microbial growth; format: functional
Klebsiella pneumoniae [6] = assay: Antibacterial activity against NDM-1 producing Klebsiella pneumoniae ATCC BAA-2146 assessed as reduction in microbial growth; format: functional
Enterococcus faecalis = assay: Antibacterial activity against vancomycin-susceptible Enterococcus faecalis ATCC 29212 assessed as reduction in microbial growth; format: functional
Acinetobacter baumannii = assay: Antibacterial activity against Acinetobacter baumannii ATCC 19606 assessed as reduction in microbial growth; format: functional; conditions: ATCC 19606 = CIP 70.34 = JCM 6841
Enterobacter cloacae = assay: Antibacterial activity against Enterobacter cloacae ATCC 43560 assessed as reduction in microbial growth; format: functional
Klebsiella aerogenes = assay: Antibacterial activity against Enterobacter aerogenes ATCC 13048 assessed as reduction in microbial growth; format: functional
Shigella = assay: Antibacterial activity against Shigella ATCC 12022 assessed as reduction in microbial growth; format: functional
Enterococcus faecium = assay: Antibacterial activity against vancomycin-resistant Enterococcus faecium ATCC 700221 assessed as reduction in microbial growth
Streptococcus pneumoniae [7] = assay: Antibacterial activity against Erythromycin-susceptible Streptococcus pneumoniae ATCC 49619 assessed as reduction in microbial growth; format: functional
Streptococcus pneumoniae [8] = assay: Bactericidal activity against Erythromycin-susceptible Streptococcus pneumoniae ATCC 49619; format: functional
How it was run: (§1)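 Bacteria were exposed to 1- to 8-fold MIC of the sample, then transferred to fresh medium without antibacterial. After further incubation, colonies were counted. MBC was taken as the lowest concentration giving a >3 log10 reduction in colony number.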

Streptococcus pneumoniae [9] = assay: Ratio of MBC to MIC against Erythromycin-susceptible Streptococcus pneumoniae ATCC 49619; format: functional
Streptococcus pneumoniae [10] = assay: Antibacterial activity against penicillin-susceptible Streptococcus pneumoniae PU09 harboring mef gene assessed as reduction in microbial growth; format: functional
Streptococcus pneumoniae [11] = assay: Bactericidal activity against penicillin-susceptible Streptococcus pneumoniae PU09 harboring mef gene; format: functional
How it was run: (§2)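 Bacteria were exposed to 1- to 8-fold their MIC of test sample, then transferred to fresh culture medium without antibacterial compound and incubated for the required time. Colonies were then counted. MBC is the lowest concentration giving a reduction in colony number of >3 Log₁₀.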

Streptococcus pneumoniae [12] = assay: Ratio of MBC to MIC against penicillin-susceptible Streptococcus pneumoniae PU09; format: functional
Streptococcus pneumoniae [13] = assay: Antibacterial activity against MLSB-resistant Streptococcus pneumoniae 07P390 harboring ermB gene assessed as reduction in microbial growth; format: functional
Streptococcus pneumoniae [14] = assay: Bactericidal activity against MLSB-resistant Streptococcus pneumoniae 07P390 harboring ermB gene assessed as reduction in microbial growth; format: functional; how it was run: as §2
Streptococcus pneumoniae [15] = assay: Ratio of MBC to MIC against MLSB-resistant Streptococcus pneumoniae 07P390 harboring ermB; format: functional
Staphylococcus aureus [16] = assay: Antibacterial activity against MLSB/methicillin/ciprofloxacin-resistant Staphylococcus aureus PU32 harboring ermA gene assessed as reduction in microbial growth; format: functional
Staphylococcus aureus [17] = assay: Bactericidal activity against MLSB/methicillin/ciprofloxacin-resistant Staphylococcus aureus PU32 harboring ermA gene; format: functional; how it was run: as §2
Staphylococcus aureus [18] = assay: Ratio of MBC to MIC against MLSB/methicillin/ciprofloxacin-resistant Staphylococcus aureus PU32 harboring ermA gene; format: functional
Staphylococcus aureus [19] = assay: Antibacterial activity against MLSB/methicillin-resistant Staphylococcus aureus 15B196 assessed as reduction in microbial growth; format: functional
Staphylococcus aureus [20] = assay: Bactericidal activity against MLSB/methicillin-resistant Staphylococcus aureus 15B196; format: functional; how it was run: as §2
Haemophilus influenzae [21] = assay: Antibacterial activity against azithromycin-susceptible Haemophilus influenzae ATCC 49247 assessed as reduction in microbial growth; format: functional
Haemophilus influenzae [22] = assay: Bactericidal activity against azithromycin-susceptible Haemophilus influenzae ATCC 49247; format: functional; how it was run: as §1
Haemophilus influenzae [23] = assay: Ratio of MBC to MIC against azithromycin-susceptible Haemophilus influenzae ATCC 49247; format: functional
Escherichia coli [24] = assay: Antibacterial activity against ESBL negative Escherichia coli 16-7 assessed as reduction in microbial growth; format: functional
Escherichia coli [25] = assay: Antibacterial activity against ESBL positive Escherichia coli 16-1 assessed as reduction in microbial growth; format: functional
Klebsiella pneumoniae [26] = assay: Antibacterial activity against ESBL producing Klebsiella pneumoniae 16-14 assessed as reduction in microbial growth; format: functional
Pseudomonas aeruginosa = assay: Antibacterial activity against Pseudomonas aeruginosa ATCC 27853 assessed as reduction in microbial growth; format: functional
Staphylococcus aureus [27] = assay: Antibacterial activity against MLSB/methicillin/ciprofloxacin-resistant Staphylococcus aureus PU32 harboring ermA gene assessed as reduction in microbial growth relative to ciprofloxacin; format: functional
Staphylococcus aureus [28] = assay: Antibacterial activity against MLSB/methicillin-resistant Staphylococcus aureus 15B196 assessed as reduction in microbial growth relative to ciprofloxacin; format: functional
Haemophilus influenzae [29] = assay: Antibacterial activity against azithromycin-susceptible Haemophilus influenzae ATCC 49247 assessed as reduction in microbial growth relative to ciprofloxacin; format: functional
Escherichia coli [30] = assay: Antibacterial activity against Escherichia coli BW25113 depletion of toIC efflux gene assessed as reduction in microbial growth; format: functional
Escherichia coli [31] = assay: Antibacterial activity against Escherichia coli JW5503-1 depletion of toIC efflux gene assessed as reduction in microbial growth; format: functional
Escherichia coli [32] = assay: Antibacterial activity against Escherichia coli JW5503-KanS depletion of toIC efflux gene assessed as reduction in microbial growth; format: functional

Structure (SMILES): C[C@H]1COc2c(N3CCN(C)CC3)c(F)cc3c(=O)c(C(=O)O)cn1c23.C[C@H]1COc2c(N3CCN(C)CC3)c(F)cc3c(=O)c(C(=O)O)cn1c23.O [LEVOFLOXACIN]
- MIC [1]: 0.12 µg/mL
- MIC [2]: 8 µg/mL
- MIC (Staphylococcus aureus [3]): 0.12 µg/mL
- MIC (Staphylococcus aureus [4]): 32 µg/mL
- MIC (Escherichia coli [5]): 16 µg/mL
- MIC (Klebsiella pneumoniae [6]): > 128 µg/mL
- MIC (Enterococcus faecalis): 0.5 µg/mL
- MIC (Acinetobacter baumannii): 0.25 µg/mL
- MIC (Enterobacter cloacae): < 0.03 µg/mL
- MIC (Klebsiella aerogenes): 0.06 µg/mL
- MIC (Shigella): < 0.03 µg/mL
- MIC (Enterococcus faecium): 32 µg/mL

Structure (SMILES): CC[C@H]1OC(=O)[C@H](C)[C@@H](OC(=O)Cc2ccccn2)[C@H](C)[C@@H](O[C@@H]2O[C@H](C)C[C@H](N(C)C)[C@H]2O)[C@](C)(OC(=O)CCNCCC#Cc2cnc3ccccc3c2)C[C@@H](C)CN(C)[C@H](C)[C@@H](O)[C@]1(C)O
- MIC (Streptococcus pneumoniae [7]): 0.062 µg/mL
- MBC (Streptococcus pneumoniae [8]): 0.125 µg/mL (≈ 0.13 µM)
- Ratio (Streptococcus pneumoniae [9]): 2
- MIC (Streptococcus pneumoniae [10]): 1 µg/mL
- MBC (Streptococcus pneumoniae [11]): 1 µg/mL (≈ 1.04 µM)
- Ratio (Streptococcus pneumoniae [12]): 1
- MIC (Streptococcus pneumoniae [13]): 0.5 µg/mL
- MBC (Streptococcus pneumoniae [14]): > 4 µg/mL
- Ratio (Streptococcus pneumoniae [15]): >8
- MIC (Staphylococcus aureus [16]): 1 µg/mL
- MBC (Staphylococcus aureus [17]): > 8 µg/mL
- Ratio (Staphylococcus aureus [18]): >8
- MIC (Staphylococcus aureus [19]): 128 µg/mL
- MBC (Staphylococcus aureus [20]): > 256 µg/mL
- MIC (Haemophilus influenzae [21]): 2 µg/mL
- MBC (Haemophilus influenzae [22]): 4 µg/mL (≈ 4.17 µM)
- Ratio (Haemophilus influenzae [23]): 2
- MIC [1]: 0.25 µg/mL
- MIC [2]: > 64 µg/mL
- MIC (Staphylococcus aureus [3]): 1 µg/mL
- MIC (Staphylococcus aureus [4]): > 64 µg/mL
- MIC (Escherichia coli [24]): 8 µg/mL
- MIC (Escherichia coli [25]): 8 µg/mL
- MIC (Escherichia coli [5]): 8 µg/mL
- MIC (Klebsiella pneumoniae [6]): 32 µg/mL
- MIC (Klebsiella pneumoniae [26]): 16 µg/mL
- MIC (Enterococcus faecalis): 1 µg/mL
- MIC (Acinetobacter baumannii): > 64 µg/mL
- MIC (Enterobacter cloacae): 32 µg/mL
- MIC (Klebsiella aerogenes): 32 µg/mL
- MIC (Shigella): 8 µg/mL
- MIC (Pseudomonas aeruginosa): > 64 µg/mL
- fold change (FC) (Staphylococcus aureus [27]): 0.0054
- fold change (FC) (Staphylococcus aureus [28]): 88
- fold change (FC) (Haemophilus influenzae [29]): 172
- MIC (Enterococcus faecium): > 64 µg/mL

Structure (SMILES): CC[C@H]1OC(=O)[C@H](C)[C@@H](O[C@H]2C[C@@](C)(OC)[C@@H](O)[C@H](C)O2)[C@H](C)[C@@H](O[C@@H]2O[C@H](C)C[C@H](N(C)C)[C@H]2O)[C@](C)(O)C[C@@H](C)CN(C)[C@H](C)[C@@H](O)[C@]1(C)O [AZITHROMYCIN]
- MIC (Streptococcus pneumoniae [7]): 0.062 µg/mL
- MBC (Streptococcus pneumoniae [8]): 0.25 µg/mL (≈ 0.334 µM)
- Ratio (Streptococcus pneumoniae [9]): 4
- MIC (Streptococcus pneumoniae [10]): 8 µg/mL
- MBC (Streptococcus pneumoniae [11]): 16 µg/mL (≈ 21.4 µM)
- Ratio (Streptococcus pneumoniae [12]): 2
- MIC (Streptococcus pneumoniae [13]): 256 µg/mL
- MBC (Streptococcus pneumoniae [14]): > 257 µg/mL
- MIC (Staphylococcus aureus [16]): 32 µg/mL
- MBC (Staphylococcus aureus [17]): 32 µg/mL (≈ 42.7 µM)
- Ratio (Staphylococcus aureus [18]): 1
- MIC (Staphylococcus aureus [19]): > 256 µg/mL
- MBC (Staphylococcus aureus [20]): > 256 µg/mL
- MIC (Haemophilus influenzae [21]): 2 µg/mL
- MBC (Haemophilus influenzae [22]): 8 µg/mL (≈ 10.7 µM)
- Ratio (Haemophilus influenzae [23]): 4
- fold change (FC) (Staphylococcus aureus [27]): 0.22
- fold change (FC) (Staphylococcus aureus [28]): >226
- fold change (FC) (Haemophilus influenzae [29]): 22
- MIC (Escherichia coli [30]): > 16 µg/mL
- MIC (Escherichia coli [31]): 4 µg/mL
- MIC (Escherichia coli [32]): 2 µg/mL

Structure (SMILES): CC[C@H]1OC(=O)[C@H](C)[C@@H](OC(=O)Cc2ccccn2)[C@H](C)[C@@H](O[C@@H]2O[C@H](C)C[C@H](N(C)C)[C@H]2O)[C@](C)(OC(=O)CCNCCCNc2cc3c(=O)c(C(=O)O)cn(C4CC4)c3cc2Cl)C[C@@H](C)CN(C)[C@H](C)[C@@H](O)[C@]1(C)O
- MIC (Streptococcus pneumoniae [7]): 0.125 µg/mL
- MBC (Streptococcus pneumoniae [8]): 0.125 µg/mL (≈ 0.114 µM)
- Ratio (Streptococcus pneumoniae [9]): 1
- MIC (Streptococcus pneumoniae [10]): 1 µg/mL
- MBC (Streptococcus pneumoniae [11]): 1 µg/mL (≈ 0.909 µM)
- Ratio (Streptococcus pneumoniae [12]): 1
- MIC (Streptococcus pneumoniae [13]): 1 µg/mL
- MBC (Streptococcus pneumoniae [14]): > 8 µg/mL
- Ratio (Streptococcus pneumoniae [15]): >8
- MIC (Staphylococcus aureus [16]): 8 µg/mL
- MBC (Staphylococcus aureus [17]): > 64 µg/mL
- Ratio (Staphylococcus aureus [18]): >8
- MIC (Staphylococcus aureus [19]): > 256 µg/mL
- MIC (Haemophilus influenzae [21]): 16 µg/mL
- MBC (Haemophilus influenzae [22]): 64 µg/mL (≈ 58.2 µM)
- Ratio (Haemophilus influenzae [23]): 4
- MIC [1]: 4 µg/mL
- MIC [2]: > 64 µg/mL
- MIC (Staphylococcus aureus [3]): 8 µg/mL
- MIC (Staphylococcus aureus [4]): > 64 µg/mL
- MIC (Escherichia coli [24]): 64 µg/mL
- MIC (Escherichia coli [25]): 32 µg/mL
- MIC (Escherichia coli [5]): 64 µg/mL
- MIC (Klebsiella pneumoniae [6]): > 64 µg/mL
- MIC (Klebsiella pneumoniae [26]): 64 µg/mL
- MIC (Enterococcus faecalis): 8 µg/mL
- MIC (Acinetobacter baumannii): > 64 µg/mL
- MIC (Enterobacter cloacae): 64 µg/mL
- MIC (Klebsiella aerogenes): 64 µg/mL
- MIC (Shigella): 16 µg/mL
- MIC (Pseudomonas aeruginosa): > 64 µg/mL
- MIC (Enterococcus faecium): > 64 µg/mL
